Experimental data from ChEMBL document CHEMBL6177937, “Design, synthesis, and biological evaluation of novel thiazole derivatives as PI3K/mTOR dual inhibitors” (RSC Med Chem, 2024).

What was measured:
HL-60 [1] = assay: Cell cycle arrest in human HL-60 cells assessed as decrease in accumulation of cells at G2/M-phase at 2.32 uM measured after 24 hrs by propidium iodide staining based flow cytometry relative to control; type: functional; set-up: scale not given: the % may be the effect or the level left
HL-60 [2] = assay: Cell cycle arrest in human HL-60 cells assessed as decrease in accumulation of cells at S-phase at 2.32 uM measured after 24 hrs by propidium iodide staining based flow cytometry relative to control; type: functional; set-up: scale not given: the % may be the effect or the level left
SR = assay: Growth inhibition of human SR cells measured after 48 hrs by SRB assay; type: functional
In short: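 NCI 60-line SRB screen: cells seeded […], grown 24 h at 37°C, 5% CO2, then exposed 48 h to five concentrations (10-fold or ½-log dilutions from DMSO stock). Adherent cells fixed with cold TCA (final 10%), suspension cells with 80% TCA (final 16%); SRB stained, read at 515 nm. GI50 from time-zero, control and treated absorbances.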

HL-60 [3] = assay: Induction of apoptosis in human HL-60 cells assessed as increase in caspase-3 level measured after 24 hrs by ELISA relative to control
HL-60 [4] = assay: Cell cycle arrest in human HL-60 cells assessed as increase in accumulation of cells at G0/G1-phase at 2.32 uM measured after 24 hrs by propidium iodide staining based flow cytometry relative to control; type: functional
HL-60 [5] = assay: Cell cycle arrest in human HL-60 cells assessed as decrease in accumulation of cells at S-phase at 2.29 uM measured after 24 hrs by propidium iodide staining based flow cytometry relative to control; type: functional; set-up: scale not given: the % may be the effect or the level left
HL-60 [6] = assay: Cell cycle arrest in human HL-60 cells assessed as increase in accumulation of cells at G0/G1-phase at 2.29 uM measured after 24 hrs by propidium iodide staining based flow cytometry relative to control; type: functional
HL-60 [7] = assay: Cell cycle arrest in human HL-60 cells assessed as decrease in accumulation of cells at G2/M-phase at 2.29 uM measured after 24 hrs by propidium iodide staining based flow cytometry relative to control; type: functional; set-up: scale not given: the % may be the effect or the level left

Row | SMILES | Activity (HL-60 [1]) [%] | Activity (HL-60 [2]) [%] | GI50 (SR) [µM] | TGI (SR) [µM] | CC50 (SR; read-out: LC50 (the source's name)) [µM] | fold change (FC) (HL-60 [3]) | fold change (FC) (HL-60 [4]) | Activity (HL-60 [5]) [%] | fold change (FC) (HL-60 [6]) | Activity (HL-60 [7]) [%]
1 | CCOc1cc(/C=N/Nc2nc(-c3cccc([N+](=O)[O-])c3)cs2)ccc1O | 63.5 | 2.5 | 3.07 | > 100 | > 100 | 4.61 | 1.28 | – | – | –
2 | O=[N+]([O-])c1cc(/C=N/Nc2nc(-c3ccc(Cl)cc3)cs2)ccc1Cl | – | – | – | – | – | 3.48 | – | 7.3 | 1.13 | 12.8
